Results from ChEMBL document CHEMBL2311295 (J Med Chem, 2013).

Columns and labels:
HCT-116/VM46 = assay: Cytotoxicity against vinblastine-resistant human HCT116/VM46 cells after 72 hrs by phosphatase assay; format: functional, cell-based; settings: HCT-116/VM46, 72 h
In short: (§1)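 Cells diluted to 30,000 cells/mL in DMEM with 10% FBS and seeded into 96-well plates (100 μL per well), then grown 24 h at 37 °C under 5% CO2. Test agents were made as 1 mM DMSO stocks with 10-fold serial dilutions and tested at six concentrations over 0–1,000 nM or 0–10,000 nM, in duplicate, for 72 h. Acid phosphatase read-out: substrate in 0.1 M NaOAc pH 5.5 with 0.1% Triton X-100, 15 min at 37 °C, stopped with NaOH, A405. IC50 is the mean of 4–16 determinations.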

HCT-116 = assay: Cytotoxicity against human HCT116 cells after 72 hrs by phosphatase assay; format: functional, cell-based; settings: HCT-116, 72 h
In short: as §1, with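 “A405.” for “A405. IC50 is the mean of 4–16 determinations.”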

SMILES | IC50 (HCT-116/VM46) [nM] | IC50 (HCT-116) [nM]
CC[C@]1(NC(=S)NCCc2ccc(F)cc2)C[C@H]2CN(CCc3c([nH]c4ccccc34)[C@@](C(=O)OC)(c3cc4c(cc3OC)N(C)[C@H]3[C@@](O)(C(=O)OC)[C@H](OC(C)=O)[C@]5(CC)C=CCN6CC[C@]43[C@@H]65)C2)C1 | 750 | 60
CC[C@]1(NC(=O)NCCO)C[C@H]2CN(CCc3c([nH]c4ccccc34)[C@@](C(=O)OC)(c3cc4c(cc3OC)N(C)[C@H]3[C@@](O)(C(=O)OC)[C@H](OC(C)=O)[C@]5(CC)C=CCN6CC[C@]43[C@@H]65)C2)C1 | > 1000 | 8.8
CC[C@]1(SC#N)C[C@H]2CN(CCc3c([nH]c4ccccc34)[C@@](C(=O)OC)(c3cc4c(cc3OC)N(C)[C@H]3[C@@](O)(C(=O)OC)[C@H](OC(C)=O)[C@]5(CC)C=CCN6CC[C@]43[C@@H]65)C2)C1 | – | 550
CC[C@]1(N)C[C@H]2CN(CCc3c([nH]c4ccccc34)[C@@](C(=O)OC)(c3cc4c(cc3OC)N(C)[C@H]3[C@@](O)(C(=O)OC)[C@H](OC(C)=O)[C@]5(CC)C=CCN6CC[C@]43[C@@H]65)C2)C1 | > 10000 | 600
CC[C@]1(NC(=O)Nc2ccc(F)cc2)C[C@H]2CN(CCc3c([nH]c4ccccc34)[C@@](C(=O)OC)(c3cc4c(cc3OC)N(C)[C@H]3[C@@](O)(C(=O)OC)[C@H](OC(C)=O)[C@]5(CC)C=CCN6CC[C@]43[C@@H]65)C2)C1 | 400 | 3.9
CCNC(=O)N(C)[C@@]1(CC)C[C@H]2CN(CCc3c([nH]c4ccccc34)[C@@](C(=O)OC)(c3cc4c(cc3OC)N(C)[C@H]3[C@@](O)(C(=O)OC)[C@H](OC(C)=O)[C@]5(CC)C=CCN6CC[C@]43[C@@H]65)C2)C1 | 8500 | 520
CC[C@]1(NC(=O)Nc2ccc(Cl)cc2)C[C@H]2CN(CCc3c([nH]c4ccccc34)[C@@](C(=O)OC)(c3cc4c(cc3OC)N(C)[C@H]3[C@@](O)(C(=O)OC)[C@H](OC(C)=O)[C@]5(CC)C=CCN6CC[C@]43[C@@H]65)C2)C1 | 590 | 6.7
CC[C@]1(NC(=O)OC)C[C@H]2CN(CCc3c([nH]c4ccccc34)[C@@](C(=O)OC)(c3cc4c(cc3OC)N(C)[C@H]3[C@@](O)(C(=O)OC)[C@H](OC(C)=O)[C@]5(CC)C=CCN6CC[C@]43[C@@H]65)C2)C1 | – | 75
CC[C@]1(NC(=O)Nc2ccc(C)cc2)C[C@H]2CN(CCc3c([nH]c4ccccc34)[C@@](C(=O)OC)(c3cc4c(cc3OC)N(C)[C@H]3[C@@](O)(C(=O)OC)[C@H](OC(C)=O)[C@]5(CC)C=CCN6CC[C@]43[C@@H]65)C2)C1 | 330 | 4.8
CCCCNC(=O)N[C@@]1(CC)C[C@H]2CN(CCc3c([nH]c4ccccc34)[C@@](C(=O)OC)(c3cc4c(cc3OC)N(C)[C@H]3[C@@](O)(C(=O)OC)[C@H](OC(C)=O)[C@]5(CC)C=CCN6CC[C@]43[C@@H]65)C2)C1 | 270 | 4.6
CC[C@]1(NC(C)=O)C[C@H]2CN(CCc3c([nH]c4ccccc34)[C@@](C(=O)OC)(c3cc4c(cc3OC)N(C)[C@H]3[C@@](O)(C(=O)OC)[C@H](OC(C)=O)[C@]5(CC)C=CCN6CC[C@]43[C@@H]65)C2)C1 | – | 90
CC[C@]1(NC(=O)NCc2ccccc2)C[C@H]2CN(CCc3c([nH]c4ccccc34)[C@@](C(=O)OC)(c3cc4c(cc3OC)N(C)[C@H]3[C@@](O)(C(=O)OC)[C@H](OC(C)=O)[C@]5(CC)C=CCN6CC[C@]43[C@@H]65)C2)C1 | 740 | 7.3
CC[C@]1(NC(N)=O)C[C@H]2CN(CCc3c([nH]c4ccccc34)[C@@](C(=O)OC)(c3cc4c(cc3OC)N(C)[C@H]3[C@@](O)(C(=O)OC)[C@H](OC(C)=O)[C@]5(CC)C=CCN6CC[C@]43[C@@H]65)C2)C1 | 4400 | 7.5
CC[C@]1(NC(=O)NC2CCCCC2)C[C@H]2CN(CCc3c([nH]c4ccccc34)[C@@](C(=O)OC)(c3cc4c(cc3OC)N(C)[C@H]3[C@@](O)(C(=O)OC)[C@H](OC(C)=O)[C@]5(CC)C=CCN6CC[C@]43[C@@H]65)C2)C1 | 450 | 5.4
CC[C@]1(NC)C[C@H]2CN(CCc3c([nH]c4ccccc34)[C@@](C(=O)OC)(c3cc4c(cc3OC)N(C)[C@H]3[C@@](O)(C(=O)OC)[C@H](OC(C)=O)[C@]5(CC)C=CCN6CC[C@]43[C@@H]65)C2)C1 | 8500 | 60
CC[C@]1(NC(=O)NCc2ccco2)C[C@H]2CN(CCc3c([nH]c4ccccc34)[C@@](C(=O)OC)(c3cc4c(cc3OC)N(C)[C@H]3[C@@](O)(C(=O)OC)[C@H](OC(C)=O)[C@]5(CC)C=CCN6CC[C@]43[C@@H]65)C2)C1 | 530 | 5.1

SMILES | IC50 (HCT-116/VM46) [nM] | IC50 (HCT-116) [nM]
CC[C@]1(NC(=O)NCc2ccccn2)C[C@H]2CN(CCc3c([nH]c4ccccc34)[C@@](C(=O)OC)(c3cc4c(cc3OC)N(C)[C@H]3[C@@](O)(C(=O)OC)[C@H](OC(C)=O)[C@]5(CC)C=CCN6CC[C@]43[C@@H]65)C2)C1 | 670 | 5.6
CC[C@@H]1C[C@H]2CN(CCc3c([nH]c4ccccc34)[C@@](C(=O)OC)(c3cc4c(cc3OC)N(C)[C@H]3[C@@](O)(C(=O)OC)[C@H](OC(C)=O)[C@]5(CC)C=CCN6CC[C@]43[C@@H]65)C2)C1 [ROSEAMINE] | – | 60
CC[C@]1(OC(=O)N(C)C)C[C@H]2CN(CCc3c([nH]c4ccccc34)[C@@](C(=O)OC)(c3cc4c(cc3OC)N(C)[C@H]3[C@@](O)(C(=O)OC)[C@H](OC(C)=O)[C@]5(CC)C=CCN6CC[C@]43[C@@H]65)C2)C1 | 9100 | 4700
CC[C@]1(N=C=S)C[C@H]2CN(CCc3c([nH]c4ccccc34)[C@@](C(=O)OC)(c3cc4c(cc3OC)N(C)[C@H]3[C@@](O)(C(=O)OC)[C@H](OC(C)=O)[C@]5(CC)C=CCN6CC[C@]43[C@@H]65)C2)C1 | – | 530
CCN(CC)C(=O)N[C@@]1(CC)C[C@H]2CN(CCc3c([nH]c4ccccc34)[C@@](C(=O)OC)(c3cc4c(cc3OC)N(C)[C@H]3[C@@](O)(C(=O)OC)[C@H](OC(C)=O)[C@]5(CC)C=CCN6CC[C@]43[C@@H]65)C2)C1 | 450 | 6.7
CC[C@]1(NC(=O)N2CCOCC2)C[C@H]2CN(CCc3c([nH]c4ccccc34)[C@@](C(=O)OC)(c3cc4c(cc3OC)N(C)[C@H]3[C@@](O)(C(=O)OC)[C@H](OC(C)=O)[C@]5(CC)C=CCN6CC[C@]43[C@@H]65)C2)C1 | 360 | 4.5
CC[C@]1(NC(=S)Nc2ccccc2)C[C@H]2CN(CCc3c([nH]c4ccccc34)[C@@](C(=O)OC)(c3cc4c(cc3OC)N(C)[C@H]3[C@@](O)(C(=O)OC)[C@H](OC(C)=O)[C@]5(CC)C=CCN6CC[C@]43[C@@H]65)C2)C1 | 650 | 40
CC[C@]1(NC(=O)Nc2ccc(OC)cc2)C[C@H]2CN(CCc3c([nH]c4ccccc34)[C@@](C(=O)OC)(c3cc4c(cc3OC)N(C)[C@H]3[C@@](O)(C(=O)OC)[C@H](OC(C)=O)[C@]5(CC)C=CCN6CC[C@]43[C@@H]65)C2)C1 | 230 | 2
CC[C@]1(NC=O)C[C@H]2CN(CCc3c([nH]c4ccccc34)[C@@](C(=O)OC)(c3cc4c(cc3OC)N(C)[C@H]3[C@@](O)(C(=O)OC)[C@H](OC(C)=O)[C@]5(CC)C=CCN6CC[C@]43[C@@H]65)C2)C1 | – | 85
CC[C@]1(NC(=O)NCCc2ccccc2)C[C@H]2CN(CCc3c([nH]c4ccccc34)[C@@](C(=O)OC)(c3cc4c(cc3OC)N(C)[C@H]3[C@@](O)(C(=O)OC)[C@H](OC(C)=O)[C@]5(CC)C=CCN6CC[C@]43[C@@H]65)C2)C1 | 590 | 6.3
CC[C@]12C=CCN3CC[C@@]4(c5cc([C@@]6(C(=O)OC)C[C@@H]7CN(CCc8c6[nH]c6ccccc86)C[C@@](CC)(N(C)C)C7)c(OC)cc5N(C)[C@H]4[C@@](O)(C(=O)OC)[C@@H]1OC(C)=O)[C@@H]32 | > 10000 | 980
CC[C@]1(NC(=O)Oc2ccc([N+](=O)[O-])cc2)C[C@H]2CN(CCc3c([nH]c4ccccc34)[C@@](C(=O)OC)(c3cc4c(cc3OC)N(C)[C@H]3[C@@](O)(C(=O)OC)[C@H](OC(C)=O)[C@]5(CC)C=CCN6CC[C@]43[C@@H]65)C2)C1 | – | 55
CC[C@]1(N=[N+]=[N-])C[C@H]2CN(CCc3c([nH]c4ccccc34)[C@@](C(=O)OC)(c3cc4c(cc3OC)N(C)[C@H]3[C@@](O)(C(=O)OC)[C@H](OC(C)=O)[C@]5(CC)C=CCN6CC[C@]43[C@@H]65)C2)C1 | – | 690
CC[C@]1(NC(=S)N(C)C)C[C@H]2CN(CCc3c([nH]c4ccccc34)[C@@](C(=O)OC)(c3cc4c(cc3OC)N(C)[C@H]3[C@@](O)(C(=O)OC)[C@H](OC(C)=O)[C@]5(CC)C=CCN6CC[C@]43[C@@H]65)C2)C1 | 250 | 8.7
CC[C@]1(NC(N)=S)C[C@H]2CN(CCc3c([nH]c4ccccc34)[C@@](C(=O)OC)(c3cc4c(cc3OC)N(C)[C@H]3[C@@](O)(C(=O)OC)[C@H](OC(C)=O)[C@]5(CC)C=CCN6CC[C@]43[C@@H]65)C2)C1 | 2000 | 7.7
